Laboratory results published in ChEMBL document CHEMBL1156469 (2007).
Calls of active or inactive are those of the source. No cut-off for these calls is given here.

What was measured:
MC3T3-E1 [1] = assay: Increase in BMP2 expression in mouse MC3T3-E1 cells expressing pBMP2 mutant at 1 uM after 4 hrs by luciferase method relative to control; type: functional, cell-based
Method in brief: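 MC3T3-E1 cells transfected with BMP-2 promoter–luciferase constructs (full promoter or deletions), treated with 1 μm or vehicle for 4 h; Dual-Luciferase assay; means ± S.D.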

Osteoblast [2] = assay: Effect on vascular cell adhesion molecule 1 gene expression in rat primary osteoblast cells assessed as expression ratio of treated to untreated control by microarray analysis; type: functional
Method in brief: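 GEArray Q series Mouse Osteogenesis cDNA array profiling osteogenic-differentiation genes in treated versus vehicle-treated primary osteoblasts.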

[3] = target: Proto-oncogene tyrosine-protein kinase Src (Mus musculus) (UniProt P05480); assay: Increase in Src kinase phosphorylation in mouse MC3T3-E1 cells at 1 uM; type: cell-based
Method in brief: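 MC3T3-E1 cells, with or without DN-Src vector (3 μg) or PP2 (10 μm), treated ± 1 μm; Src phosphorylation by Western blot; three independent experiments.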

[4] = Reversal of increase in pBMP2 expression in rat primary osteoblast cells transfected with dominant-negative mutant Src expression vector at 1 uM by luciferase method; type: functional, cell-based
[5] = Reversal of increase in pBMP2 expression in rat primary osteoblast cells at 1 uM by luciferase method in presence of PP2; type: functional, cell-based
MDA-MB-231 [6] = assay: Reversal of inhibition in anchorage-independent colony formation of human MDA-MB-231 cells transfected with FOXO3a-specific small interfering RNA by soft agar colony forming assay; type: functional, cell-based
[7] = target: RAC-alpha serine/threonine-protein kinase (Homo sapiens) (UniProt P31749); assay: Inhibition of IGF-induced Akt phosphorylation in human MDA-MB-231 cells by Western blot; type: cell-based
Method in brief: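 MDA-MB-231 cells, control or treated, stimulated with or without IGF; lysates analyzed by Western blot for Akt phosphorylation.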

[8] = target: Forkhead box protein O3 (Homo sapiens) (UniProt O43524); assay: Reversal of induction of FOXO3a activity in human MDA-MB-231 cells transfected with constitutively activated Akt mutant; type: cell-based
MDA-MB-231 [9] = assay: Enhancement of FOXO3a nuclear accumulation in human MDA-MB-231 cells transfected with dominant negative Akt mutant; type: functional, cell-based
Method in brief: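 MDA-MB-231 cells transfected with vector, constitutively active Akt or dominant negative Akt, treated ± compound; analyzed by Western blotting and BMP-2 promoter luciferase activity.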

MDA-MB-231 [10] = assay: Decrease in Akt activation in human MDA-MB-231 cells expressing FOXO3a-specific small interfering RNA xenografted in nude mice at 10 mg/kg for 2 days; type: functional, organism-based; design: dose 10 mg/kg
Method in brief: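 MDA-MB-231 cells were cotransfected with FOXO3a siRNA (pSuper) and pcDNA3 at a 10:1 ratio. Stable pools were selected in 800 μg/ml G418 for 4 weeks, and control siRNA pools were made the same way. […] Akt phosphorylation was then assessed in the primary tumors.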

MDA-MB-231 [11] = assay: Reduction in anchorage-independent colony formation of human MDA-MB-231 cells at 1 uM by soft agar colony forming assay; type: functional, cell-based
Method in brief: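 Seeded in 0.35% noble agar in DMEM/10% FBS over a 0.7% agar bed. Colonies of at least 50 μm counted after 3 weeks under a dissecting microscope, six replicates per treatment. Three separate experiments.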

[12] = Reversal of increase in pBMP2 expression in mouse MC3T3-E1 cells at 1 uM by luciferase method in presence of PP2; type: functional, cell-based
Method in brief: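 BMP-2 promoter activity measured by dual-luciferase assay and expressed relative to the untreated vector control.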

MCF7 = assay: Antiproliferative activity against human MCF7 cells at 1 uM by flow cytometry; type: functional, cell-based
Method in brief: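 Proliferation was measured by DNA flow cytometry. Incubations were run in triplicate across three separate experiments, and values are means ± S.D.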

[13] = target: Alkaline phosphatase, germ cell type (Homo sapiens) (UniProt P10696); assay: Increase in ALP activity in human MG63 cells at 0.1 to 10 uM after 7 days; type: cell-based; settings: MG-63
[14] = target: Alkaline phosphatase (Rattus norvegicus) (UniProt Q9JKS8); assay: Increase in ALP activity in rat primary osteoblast cells at 0.1 to 10 uM after 7 days; type: cell-based
Osteoblast [15] = assay: Increase in osteocalcin mRNA levels in rat primary osteoblast cells at 1 uM after 72 hrs by RT-PCR; type: functional, cell-based
Method in brief: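 Cells treated with 1 μm for 72 h; osteocalcin and osteopontin mRNA by RT-PCR, 30 cycles (95/52/72 °C, 1 min each), ethidium bromide–stained agarose gels; repeated at least twice from at least two cDNA preparations.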

Osteoblast [16] = assay: Inhibition of etoposide-induced apoptosis in rat primary osteoblast cells after 24 hrs by flow cytometry; type: functional, cell-based
Method in brief: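 Cells washed in PBS, held 30 min in 0.5% Triton X-100/PBS/0.05% RNase A, then propidium iodide (50 μg/ml) added and kept on ice 15–30 min. Apoptosis is the hypodiploid fraction below the G0/G1 peak, by flow cytometry. Run in triplicate and repeated on three occasions.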

MC3T3-E1 [17] = assay: Increase in BMP2 mRNA levels in mouse MC3T3-E1 cells at 1 uM by RT-PCR method; type: functional, cell-based; settings: TDE = time-dependent effect
Method in brief: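 Cells treated with 1 μm for 48 h; BMP-2 mRNA measured by quantitative real-time RT-PCR (SYBR Green, 0.5 μm each primer, 4 mm MgCl2, fluorescence read at 82 °C) and normalized.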

Osteoblast [18] = assay: Increase in BMP2 levels in rat primary osteoblast cells at 1 uM after 48 hrs by ELISA; type: functional, cell-based
Method in brief: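 Culture medium collected after 48 h treatment at indicated concentrations; BMP-2 sandwich ELISA, 2 h room temperature incubation, HRP-streptavidin with TMB, absorbance at 450 nm; expressed as percent change versus untreated control.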

Osteoblast [19] = assay: Effect on fibronectin 1 gene expression in rat primary osteoblast cells assessed as expression ratio of treated to untreated control by microarray analysis; type: functional
Osteoblast [20] = assay: Effect on growth differentiation factor 10 gene expression in rat primary osteoblast cells assessed as expression ratio of treated to untreated control by microarray analysis; type: functional
Method in brief: (§1)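 Resveratrol-treated and vehicle-treated primary osteoblasts were profiled on a mouse osteogenesis-focused cDNA array (GEArray Q series) built to track gene expression during osteogenic differentiation. Each gene's signal in treated cells was expressed as a ratio to untreated control.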

Osteoblast [21] = assay: Effect on bone morphogenetic protein 3 gene expression in rat primary osteoblast cells assessed as expression ratio of treated to untreated control by microarray analysis; type: functional
Osteoblast [22] = assay: Effect on procollagen 9 alpha 1 gene expression in rat primary osteoblast cells assessed as expression ratio of treated to untreated control by microarray analysis; type: functional; method in brief: as §1
Osteoblast [23] = assay: Effect on matrix metalloprotease 9 gene expression in rat primary osteoblast cells assessed as expression ratio of treated to untreated control by microarray analysis; type: functional; method in brief: as §1
Osteoblast [24] = assay: Effect on platelet derived growth factor alpha gene expression in rat primary osteoblast cells assessed as expression ratio of treated to untreated control by microarray analysis; type: functional; method in brief: as §1
Osteoblast [25] = assay: Effect on procollagen 18alpha 1 gene expression in rat primary osteoblast cells assessed as expression ratio of treated to untreated control by microarray analysis; type: functional; method in brief: as §1

Proto-oncogene tyrosine-protein kinase Src (Mus musculus), sequence (P05480 2-535 limits assumed): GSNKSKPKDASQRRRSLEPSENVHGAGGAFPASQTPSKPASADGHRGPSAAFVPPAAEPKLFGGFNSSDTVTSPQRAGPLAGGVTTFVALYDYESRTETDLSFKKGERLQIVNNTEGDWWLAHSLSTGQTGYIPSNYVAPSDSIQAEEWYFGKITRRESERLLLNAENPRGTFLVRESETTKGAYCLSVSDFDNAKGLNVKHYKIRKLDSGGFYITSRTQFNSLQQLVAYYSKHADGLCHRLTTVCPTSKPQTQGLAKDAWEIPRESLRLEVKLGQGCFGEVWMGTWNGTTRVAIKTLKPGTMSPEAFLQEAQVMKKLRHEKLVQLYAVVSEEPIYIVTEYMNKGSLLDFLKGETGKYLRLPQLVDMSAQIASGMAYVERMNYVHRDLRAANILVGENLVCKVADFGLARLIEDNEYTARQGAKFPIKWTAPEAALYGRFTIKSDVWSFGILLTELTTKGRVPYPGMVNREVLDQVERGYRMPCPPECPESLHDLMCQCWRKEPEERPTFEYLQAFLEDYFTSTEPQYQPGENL
Alkaline phosphatase, germ cell type (Homo sapiens), sequence (P10696 20-503 limits assumed): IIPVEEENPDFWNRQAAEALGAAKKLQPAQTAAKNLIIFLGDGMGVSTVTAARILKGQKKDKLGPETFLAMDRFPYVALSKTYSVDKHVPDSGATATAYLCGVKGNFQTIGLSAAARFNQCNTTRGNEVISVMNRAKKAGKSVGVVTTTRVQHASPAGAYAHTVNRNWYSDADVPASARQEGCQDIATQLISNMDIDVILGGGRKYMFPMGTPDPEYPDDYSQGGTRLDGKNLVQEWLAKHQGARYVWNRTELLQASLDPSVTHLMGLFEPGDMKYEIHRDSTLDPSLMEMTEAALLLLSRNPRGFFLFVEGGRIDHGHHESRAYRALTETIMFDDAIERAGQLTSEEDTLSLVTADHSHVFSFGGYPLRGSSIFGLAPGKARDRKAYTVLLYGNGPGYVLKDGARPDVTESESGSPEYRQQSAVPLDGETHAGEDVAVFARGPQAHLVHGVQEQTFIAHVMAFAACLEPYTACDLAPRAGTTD
Alkaline phosphatase (Rattus norvegicus), sequence (Q9JKS8 as listed by the source): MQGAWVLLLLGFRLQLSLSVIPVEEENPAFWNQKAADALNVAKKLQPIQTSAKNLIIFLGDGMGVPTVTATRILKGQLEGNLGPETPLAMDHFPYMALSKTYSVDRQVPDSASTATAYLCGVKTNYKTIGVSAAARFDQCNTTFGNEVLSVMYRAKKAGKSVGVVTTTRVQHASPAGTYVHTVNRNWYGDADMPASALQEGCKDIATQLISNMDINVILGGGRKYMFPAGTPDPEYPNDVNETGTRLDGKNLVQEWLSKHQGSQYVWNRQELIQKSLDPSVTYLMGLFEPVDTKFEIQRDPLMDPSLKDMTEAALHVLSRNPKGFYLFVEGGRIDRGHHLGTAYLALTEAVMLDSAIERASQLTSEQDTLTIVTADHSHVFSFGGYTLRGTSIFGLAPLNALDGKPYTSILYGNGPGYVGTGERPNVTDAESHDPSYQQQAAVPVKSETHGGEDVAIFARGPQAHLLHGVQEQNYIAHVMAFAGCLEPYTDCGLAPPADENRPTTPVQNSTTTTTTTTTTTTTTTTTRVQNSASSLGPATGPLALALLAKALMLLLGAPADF
RAC-alpha serine/threonine-protein kinase (Homo sapiens), sequence (P31749 whole entry): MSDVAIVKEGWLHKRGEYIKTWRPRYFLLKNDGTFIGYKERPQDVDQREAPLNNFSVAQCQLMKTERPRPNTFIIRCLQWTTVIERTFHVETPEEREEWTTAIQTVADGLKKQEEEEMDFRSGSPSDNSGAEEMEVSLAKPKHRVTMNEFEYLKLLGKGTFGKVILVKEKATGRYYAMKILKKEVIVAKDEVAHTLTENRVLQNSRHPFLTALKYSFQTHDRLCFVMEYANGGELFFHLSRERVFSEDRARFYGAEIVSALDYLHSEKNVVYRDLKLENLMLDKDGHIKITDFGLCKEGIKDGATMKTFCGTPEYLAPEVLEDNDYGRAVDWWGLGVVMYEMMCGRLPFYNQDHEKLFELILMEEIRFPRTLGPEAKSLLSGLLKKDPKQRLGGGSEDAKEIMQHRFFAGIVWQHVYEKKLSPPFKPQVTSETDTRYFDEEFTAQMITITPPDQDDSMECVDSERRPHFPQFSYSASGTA
Forkhead box protein O3 (Homo sapiens), sequence (O43524 whole entry): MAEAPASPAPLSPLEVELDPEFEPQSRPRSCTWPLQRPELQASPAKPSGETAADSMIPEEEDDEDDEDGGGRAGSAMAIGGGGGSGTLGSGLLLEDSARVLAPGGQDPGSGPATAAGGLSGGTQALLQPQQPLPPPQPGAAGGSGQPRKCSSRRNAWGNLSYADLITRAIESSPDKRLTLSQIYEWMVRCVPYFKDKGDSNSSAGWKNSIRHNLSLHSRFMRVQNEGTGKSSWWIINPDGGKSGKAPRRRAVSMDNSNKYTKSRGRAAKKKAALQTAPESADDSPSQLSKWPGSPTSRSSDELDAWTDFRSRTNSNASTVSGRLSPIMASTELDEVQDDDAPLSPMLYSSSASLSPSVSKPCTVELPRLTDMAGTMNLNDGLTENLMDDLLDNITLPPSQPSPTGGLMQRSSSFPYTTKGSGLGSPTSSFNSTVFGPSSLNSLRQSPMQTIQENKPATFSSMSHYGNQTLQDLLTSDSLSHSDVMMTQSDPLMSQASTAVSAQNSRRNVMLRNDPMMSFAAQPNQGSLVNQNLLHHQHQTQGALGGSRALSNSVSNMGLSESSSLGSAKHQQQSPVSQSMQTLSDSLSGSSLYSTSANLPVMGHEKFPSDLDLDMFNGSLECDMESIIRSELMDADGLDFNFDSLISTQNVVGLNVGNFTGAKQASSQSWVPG

For `Oc1ccc(/C=C/c2cc(O)cc(O)c2)cc1` [RESVERATROL], the Activity (MC3T3-E1 [1]) was “Active”, the Ratio (Osteoblast [2]) was 0.46 and the Activity [3] was “Active”. For the same compound, the Activity [4] was “Active”, the Activity [5] was “Active” and the Activity (MDA-MB-231 [6]) was “Active”. For the same compound, the Activity [7] was “Active”, the Activity [8] was “Active” and the Activity (MDA-MB-231 [9]) was “Active”. For the same compound, the Activity (MDA-MB-231 [10]) was “Active”, the Activity (MDA-MB-231 [11]) was “Active” and the Activity [12] was “Active”. The Activity (MCF7) was “Active”, the Activity [13] was “Active” and the Activity [14] was “Active”. The Activity (Osteoblast [15]) was “Active”, the Activity (Osteoblast [16]) was “Active” and the Activity (MC3T3-E1 [17]) was “tde”. For the same compound, the Activity (Osteoblast [18]) was “Dose-dependent effect”, the Ratio (Osteoblast [19]) was 8.76 and the Ratio (Osteoblast [20]) was 0.93. It also gave a Ratio (Osteoblast [21]) of 0.27, a Ratio (Osteoblast [22]) of 3.99 and a Ratio (Osteoblast [23]) of 0.43. It also gave a Ratio (Osteoblast [24]) of 4.34 and a Ratio (Osteoblast [25]) of 3.16.
